Tests used:
[1] = Selectivity ratio of Ki for recombinant bovine endothelial NOS to Ki for recombinant rat neuronal NOS
[2] = biological target: T1, Nitric oxide synthase, inducible (Mus musculus, UniProt P29477); test: Binding affinity to recombinant mouse macrophage inducible NOS overexpressed in Escherichia coli assessed as production of nitric oxide from L-arginine measured for 5 mins by oxyhemoglobin NO capture assay
T1 sequence (P29477 whole entry): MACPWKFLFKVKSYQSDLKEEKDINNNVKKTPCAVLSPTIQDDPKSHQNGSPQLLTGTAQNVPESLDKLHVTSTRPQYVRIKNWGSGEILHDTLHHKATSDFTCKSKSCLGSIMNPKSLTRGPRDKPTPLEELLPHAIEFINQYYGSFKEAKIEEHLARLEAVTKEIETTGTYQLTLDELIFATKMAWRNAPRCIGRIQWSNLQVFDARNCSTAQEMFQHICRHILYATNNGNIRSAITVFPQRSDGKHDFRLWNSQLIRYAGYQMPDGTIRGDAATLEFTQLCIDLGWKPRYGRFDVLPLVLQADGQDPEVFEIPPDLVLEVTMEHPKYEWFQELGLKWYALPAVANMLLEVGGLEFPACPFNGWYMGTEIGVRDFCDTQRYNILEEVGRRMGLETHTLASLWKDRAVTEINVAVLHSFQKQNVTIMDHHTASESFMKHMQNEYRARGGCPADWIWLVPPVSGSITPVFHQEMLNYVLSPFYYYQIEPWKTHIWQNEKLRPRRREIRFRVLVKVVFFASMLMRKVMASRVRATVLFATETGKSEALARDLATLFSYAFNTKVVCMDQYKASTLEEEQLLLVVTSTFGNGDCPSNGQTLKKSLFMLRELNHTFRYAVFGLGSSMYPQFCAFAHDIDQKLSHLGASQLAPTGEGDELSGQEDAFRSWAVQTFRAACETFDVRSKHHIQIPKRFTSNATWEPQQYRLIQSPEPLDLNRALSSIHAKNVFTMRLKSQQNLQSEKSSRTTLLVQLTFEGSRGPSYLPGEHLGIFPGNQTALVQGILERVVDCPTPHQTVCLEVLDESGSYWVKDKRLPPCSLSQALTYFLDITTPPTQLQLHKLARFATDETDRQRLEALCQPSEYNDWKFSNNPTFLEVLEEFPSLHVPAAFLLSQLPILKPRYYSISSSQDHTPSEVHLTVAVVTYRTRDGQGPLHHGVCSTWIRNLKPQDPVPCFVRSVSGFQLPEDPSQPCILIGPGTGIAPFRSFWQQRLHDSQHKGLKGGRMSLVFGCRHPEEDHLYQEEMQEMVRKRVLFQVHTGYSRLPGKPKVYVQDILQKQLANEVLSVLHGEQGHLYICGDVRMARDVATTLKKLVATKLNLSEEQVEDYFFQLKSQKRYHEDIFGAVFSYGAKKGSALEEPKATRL

[3] = Selectivity ratio of Ki for recombinant human neuronal NOS to Ki for recombinant rat neuronal NOS
[4] = Selectivity ratio of Ki for recombinant mouse macrophage inducible NOS to Ki for recombinant rat neuronal NOS
[5] = biological target: T2, Alpha-2C adrenergic receptor (Homo sapiens, UniProt P18825); test: Binding affinity to human adrenergic alpha-2C receptor after 90 mins by radioligand displacement assay
T2 sequence (P18825 whole entry): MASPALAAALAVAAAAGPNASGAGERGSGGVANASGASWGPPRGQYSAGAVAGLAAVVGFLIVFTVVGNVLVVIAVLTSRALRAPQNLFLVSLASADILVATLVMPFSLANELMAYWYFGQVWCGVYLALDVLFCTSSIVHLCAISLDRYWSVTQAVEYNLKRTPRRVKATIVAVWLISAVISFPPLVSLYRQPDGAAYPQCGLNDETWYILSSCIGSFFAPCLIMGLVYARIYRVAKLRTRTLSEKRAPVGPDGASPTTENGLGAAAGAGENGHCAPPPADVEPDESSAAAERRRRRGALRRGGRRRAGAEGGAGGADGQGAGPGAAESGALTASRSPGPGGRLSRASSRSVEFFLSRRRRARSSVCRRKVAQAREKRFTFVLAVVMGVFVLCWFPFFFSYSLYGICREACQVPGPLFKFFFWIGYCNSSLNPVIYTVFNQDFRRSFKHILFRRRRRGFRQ

[6] = biological target: D(3) dopamine receptor (Homo sapiens) (UniProt P35462); conditions: 10 uM
CYP2C19 = CYP2C19 (Homo sapiens, UniProt P33261); test: Inhibition of human liver microsomal CYP2C19 using S-mephenytoin as substrate at 10 uM preincubated for 5 mins followed by NADPH addition measured after 20 mins by LC-MS/MS analysis; format: ADME; conditions: liver microsomes, probe S-mephenytoin
Procedure, shortened: (§1)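 Human liver microsomes in Kphos buffer, test compound at 10 μM (DMSO). Probe substrate added and preincubated 5 min at 37 °C, then started with NADPH. Incubation times: CYP3A4 (midazolam) 5 min, CYP2D6 (bufuralol) 10 min, CYP2C19 (S-mephenytoin) 20 min. Stopped with cold acetonitrile containing internal standard. Metabolites measured by LC-MS/MS; % inhibition from peak-area ratios relative to DMSO control.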

[7] = biological target: T3, Sigma non-opioid intracellular receptor 1 (Homo sapiens, UniProt Q99720); test: Binding affinity to human sigma-1 receptor after 90 mins by radioligand displacement assay
[8] = biological target: 5-hydroxytryptamine receptor 2A (Homo sapiens) (UniProt P28223); test: Binding affinity to human 5-HT2A receptor at 10 uM after 90 mins by radioligand displacement assay relative to control
[9] = Permeability across apical to basolateral side in human Caco2 cells assessed as drug recovery at 10 uM after 2 hrs by LC/MS/MS analysis; format: ADME, cell-based; conditions: caco-2, 2 h
Procedure, shortened: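 Caco-2 monolayers grown 3 weeks, integrity checked by Lucifer yellow transport. Compound 10 μM for 2 h added apically; apical buffer HBSS/10 mM HEPES with glucose, pH 6.5, basolateral transport buffer pH 7.4. Receiver side sampled and quantified by LC/MS/MS; recovery reported.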

[10] = biological target: T4, 5-hydroxytryptamine receptor 1A (Homo sapiens) (UniProt P08908); conditions: 10 uM
T4 sequence (whole entry): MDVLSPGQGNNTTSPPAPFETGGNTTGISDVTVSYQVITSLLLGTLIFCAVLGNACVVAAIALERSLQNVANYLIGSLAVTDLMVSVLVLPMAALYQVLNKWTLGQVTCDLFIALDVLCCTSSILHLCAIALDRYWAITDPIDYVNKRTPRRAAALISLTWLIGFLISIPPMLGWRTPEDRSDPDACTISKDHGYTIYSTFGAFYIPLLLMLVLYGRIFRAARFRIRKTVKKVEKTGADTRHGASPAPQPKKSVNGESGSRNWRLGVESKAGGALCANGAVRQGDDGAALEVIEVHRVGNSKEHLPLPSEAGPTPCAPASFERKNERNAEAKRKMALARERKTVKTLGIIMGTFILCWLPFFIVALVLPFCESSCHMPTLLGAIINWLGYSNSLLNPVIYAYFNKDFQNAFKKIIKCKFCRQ

[11] = biological target: T3, Sigma non-opioid intracellular receptor 1; test: Binding affinity to human sigma-1 receptor at 10 uM after 90 mins by radioligand displacement assay relative to control
CYP3A4 = CYP3A4 (Homo sapiens, UniProt P08684); test: Inhibition of human liver microsomal CYP3A4 using midazolam as substrate at 10 uM preincubated for 5 mins followed by NADPH addition measured after 5 mins by LC-MS/MS analysis; format: ADME; conditions: liver microsomes, probe midazolam; procedure, shortened: as §1
CYP2D6 = CYP2D6 (Homo sapiens, UniProt P10635); test: Inhibition of human liver microsomal CYP2D6 using bufuralol as substrate at 10 uM preincubated for 5 mins followed by NADPH addition measured after 10 mins by LC-MS/MS analysis; format: ADME; conditions: liver microsomes, probe bufuralol; procedure, shortened: as §1
[12] = biological target: T5, Alpha-2C adrenergic receptor (Homo sapiens) (UniProt P18825); test: Binding affinity to human adrenergic alpha-2C receptor at 10 uM after 90 mins by radioligand displacement assay relative to control
T5 sequence (whole entry): T2 sequence (P18825 whole entry)

Homo sapiens = species: Homo sapiens; test: Binding affinity to human sigma-2 receptor at 10 uM after 90 mins by radioligand displacement assay relative to control
[13] = Inhibition of calmodulin-dependent bovine neuronal NOS using [3H]-arginine as substrate assessed as citrulline formation after 30 mins; parameters: species or system Bos taurus
Nitric oxide synthase 1 [14] = biological target: Nitric oxide synthase 1 (Rattus norvegicus, UniProt P29476); test: Binding affinity to recombinant rat neuronal NOS overexpressed in Escherichia coli assessed as production of nitric oxide from L-arginine measured for 5 mins by oxyhemoglobin NO capture assay
Nitric oxide synthase 1 [15] = biological target: Nitric oxide synthase 1 (Homo sapiens, UniProt P29475); test: Binding affinity to recombinant human neuronal NOS overexpressed in Escherichia coli assessed as production of nitric oxide from L-arginine measured for 5 mins by oxyhemoglobin NO capture assay
Nitric oxide synthase 3 = biological target: T6, Nitric oxide synthase 3 (Bos taurus, UniProt P29473); test: Binding affinity to recombinant bovine endothelial NOS overexpressed in Escherichia coli assessed as production of nitric oxide from L-arginine measured for 5 mins by oxyhemoglobin NO capture assay
T6 sequence (P29473 whole entry): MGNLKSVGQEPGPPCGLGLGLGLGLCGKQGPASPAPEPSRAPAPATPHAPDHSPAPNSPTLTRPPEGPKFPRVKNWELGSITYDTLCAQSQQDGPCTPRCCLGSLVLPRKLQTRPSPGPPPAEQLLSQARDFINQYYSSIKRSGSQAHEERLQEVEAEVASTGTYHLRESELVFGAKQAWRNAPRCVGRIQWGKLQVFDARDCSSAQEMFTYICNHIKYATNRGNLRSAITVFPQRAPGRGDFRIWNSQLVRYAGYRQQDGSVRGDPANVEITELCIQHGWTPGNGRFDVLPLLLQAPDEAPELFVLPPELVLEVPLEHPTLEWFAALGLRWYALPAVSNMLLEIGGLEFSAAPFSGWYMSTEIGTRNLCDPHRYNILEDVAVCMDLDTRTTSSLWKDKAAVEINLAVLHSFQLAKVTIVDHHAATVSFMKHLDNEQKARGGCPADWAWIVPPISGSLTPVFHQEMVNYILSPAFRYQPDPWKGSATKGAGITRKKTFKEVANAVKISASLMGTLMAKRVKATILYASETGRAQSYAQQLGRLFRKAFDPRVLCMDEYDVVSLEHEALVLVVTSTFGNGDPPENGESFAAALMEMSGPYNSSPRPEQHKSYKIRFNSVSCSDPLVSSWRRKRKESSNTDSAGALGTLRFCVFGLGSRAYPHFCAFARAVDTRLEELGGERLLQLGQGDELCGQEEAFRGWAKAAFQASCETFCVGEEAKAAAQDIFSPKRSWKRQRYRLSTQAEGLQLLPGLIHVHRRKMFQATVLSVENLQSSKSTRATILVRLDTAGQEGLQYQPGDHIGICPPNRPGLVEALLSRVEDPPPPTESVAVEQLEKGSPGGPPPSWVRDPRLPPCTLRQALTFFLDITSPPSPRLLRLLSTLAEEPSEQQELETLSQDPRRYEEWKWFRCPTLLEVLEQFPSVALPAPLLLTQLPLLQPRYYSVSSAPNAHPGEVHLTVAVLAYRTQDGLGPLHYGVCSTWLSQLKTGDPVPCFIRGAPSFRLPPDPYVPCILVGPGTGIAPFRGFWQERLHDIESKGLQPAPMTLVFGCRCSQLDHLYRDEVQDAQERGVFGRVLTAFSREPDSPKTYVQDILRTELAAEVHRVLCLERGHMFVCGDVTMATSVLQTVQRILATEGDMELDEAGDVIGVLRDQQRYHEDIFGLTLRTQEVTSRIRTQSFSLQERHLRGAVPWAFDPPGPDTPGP
Procedure, shortened: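 Purified recombinant bovine eNOS (E. coli-expressed) at 37 °C in 100 mM HEPES, 10% glycerol, pH 7.4, with 10 μM L-arginine and tetrahydrobiopterin, 100 μM NADPH, 0.83 mM CaCl2, ~320 units/mL calmodulin, and 3 μM human oxyhemoglobin. Methemoglobin formation read at 401 nm every 22 s for 5 min. Nine inhibitor concentrations (500 μM–50 nM), at least duplicate.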

Chain of Nitric oxide synthase 1 (Homo sapiens, UniProt P29475) (P29475 whole entry): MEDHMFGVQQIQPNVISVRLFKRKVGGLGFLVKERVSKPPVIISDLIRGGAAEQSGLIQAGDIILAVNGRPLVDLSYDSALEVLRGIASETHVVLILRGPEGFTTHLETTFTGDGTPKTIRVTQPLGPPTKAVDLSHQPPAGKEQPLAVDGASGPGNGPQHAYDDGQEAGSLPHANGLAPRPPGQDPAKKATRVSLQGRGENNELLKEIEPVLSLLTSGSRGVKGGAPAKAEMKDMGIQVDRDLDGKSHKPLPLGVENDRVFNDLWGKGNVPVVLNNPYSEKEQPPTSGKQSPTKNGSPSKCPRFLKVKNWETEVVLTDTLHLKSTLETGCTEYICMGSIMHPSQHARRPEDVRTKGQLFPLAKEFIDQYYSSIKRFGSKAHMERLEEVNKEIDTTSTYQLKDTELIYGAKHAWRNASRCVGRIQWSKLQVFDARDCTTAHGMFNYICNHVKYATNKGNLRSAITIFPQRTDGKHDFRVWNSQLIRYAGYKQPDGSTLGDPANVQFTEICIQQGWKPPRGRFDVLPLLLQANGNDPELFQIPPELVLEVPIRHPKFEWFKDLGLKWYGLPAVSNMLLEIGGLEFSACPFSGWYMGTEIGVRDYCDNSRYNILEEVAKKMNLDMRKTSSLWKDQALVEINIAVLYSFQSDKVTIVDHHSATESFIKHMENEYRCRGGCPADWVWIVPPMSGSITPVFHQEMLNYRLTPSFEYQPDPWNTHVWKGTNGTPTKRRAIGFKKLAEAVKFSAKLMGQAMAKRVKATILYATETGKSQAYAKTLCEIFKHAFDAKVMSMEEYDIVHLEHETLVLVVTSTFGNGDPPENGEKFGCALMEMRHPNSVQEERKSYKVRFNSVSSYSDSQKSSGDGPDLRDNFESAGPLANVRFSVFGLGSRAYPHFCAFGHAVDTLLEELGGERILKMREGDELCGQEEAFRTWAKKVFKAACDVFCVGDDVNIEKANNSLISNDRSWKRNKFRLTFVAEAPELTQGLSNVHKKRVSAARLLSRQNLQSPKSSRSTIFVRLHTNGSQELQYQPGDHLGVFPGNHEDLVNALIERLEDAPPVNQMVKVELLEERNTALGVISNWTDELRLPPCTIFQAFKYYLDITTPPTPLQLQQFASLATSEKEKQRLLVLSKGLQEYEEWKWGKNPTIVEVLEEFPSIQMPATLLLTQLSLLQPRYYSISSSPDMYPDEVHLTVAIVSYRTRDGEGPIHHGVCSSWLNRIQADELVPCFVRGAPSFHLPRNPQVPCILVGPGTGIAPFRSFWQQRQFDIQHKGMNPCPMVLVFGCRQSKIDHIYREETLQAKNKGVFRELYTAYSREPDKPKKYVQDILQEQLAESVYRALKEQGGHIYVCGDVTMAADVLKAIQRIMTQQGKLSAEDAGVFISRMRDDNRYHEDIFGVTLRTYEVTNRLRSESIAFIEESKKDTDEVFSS
Chain of Nitric oxide synthase 1 (Rattus norvegicus, UniProt P29476) (P29476 whole entry): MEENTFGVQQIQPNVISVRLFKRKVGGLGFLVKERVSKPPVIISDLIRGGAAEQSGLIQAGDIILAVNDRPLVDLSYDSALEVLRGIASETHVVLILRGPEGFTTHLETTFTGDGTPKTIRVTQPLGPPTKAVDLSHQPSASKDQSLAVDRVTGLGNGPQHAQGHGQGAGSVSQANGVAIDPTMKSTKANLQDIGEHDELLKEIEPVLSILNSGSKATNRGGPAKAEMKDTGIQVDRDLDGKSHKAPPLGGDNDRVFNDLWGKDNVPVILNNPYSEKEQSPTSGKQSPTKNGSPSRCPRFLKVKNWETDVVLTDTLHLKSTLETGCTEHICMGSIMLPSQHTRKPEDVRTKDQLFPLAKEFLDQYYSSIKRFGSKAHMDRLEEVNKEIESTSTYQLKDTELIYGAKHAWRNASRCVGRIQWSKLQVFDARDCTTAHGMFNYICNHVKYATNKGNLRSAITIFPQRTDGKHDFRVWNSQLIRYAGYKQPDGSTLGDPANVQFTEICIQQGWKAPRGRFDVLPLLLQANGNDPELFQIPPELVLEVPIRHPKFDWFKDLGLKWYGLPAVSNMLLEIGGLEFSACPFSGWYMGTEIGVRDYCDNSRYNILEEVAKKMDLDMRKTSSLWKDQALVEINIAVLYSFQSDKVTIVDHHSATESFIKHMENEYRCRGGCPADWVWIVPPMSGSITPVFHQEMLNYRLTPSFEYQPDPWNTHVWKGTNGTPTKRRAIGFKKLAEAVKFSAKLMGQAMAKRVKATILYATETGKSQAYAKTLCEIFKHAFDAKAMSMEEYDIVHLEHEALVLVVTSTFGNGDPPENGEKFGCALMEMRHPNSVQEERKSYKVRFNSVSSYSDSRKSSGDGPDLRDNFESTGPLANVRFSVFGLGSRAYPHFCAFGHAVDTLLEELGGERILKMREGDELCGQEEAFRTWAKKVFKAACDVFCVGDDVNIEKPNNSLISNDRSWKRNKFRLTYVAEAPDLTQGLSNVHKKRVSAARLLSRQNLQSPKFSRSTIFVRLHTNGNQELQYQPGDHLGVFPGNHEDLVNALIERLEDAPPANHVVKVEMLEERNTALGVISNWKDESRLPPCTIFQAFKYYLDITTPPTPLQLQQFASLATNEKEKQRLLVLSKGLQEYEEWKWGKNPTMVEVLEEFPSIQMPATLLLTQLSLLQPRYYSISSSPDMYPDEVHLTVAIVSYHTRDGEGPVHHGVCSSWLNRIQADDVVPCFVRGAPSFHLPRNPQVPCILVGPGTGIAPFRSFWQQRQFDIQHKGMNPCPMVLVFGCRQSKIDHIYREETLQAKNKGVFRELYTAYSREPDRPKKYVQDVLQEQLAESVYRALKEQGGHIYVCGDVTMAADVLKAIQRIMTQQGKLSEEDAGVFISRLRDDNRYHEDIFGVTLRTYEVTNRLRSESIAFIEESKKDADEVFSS
T3 sequence (Q99720 whole entry): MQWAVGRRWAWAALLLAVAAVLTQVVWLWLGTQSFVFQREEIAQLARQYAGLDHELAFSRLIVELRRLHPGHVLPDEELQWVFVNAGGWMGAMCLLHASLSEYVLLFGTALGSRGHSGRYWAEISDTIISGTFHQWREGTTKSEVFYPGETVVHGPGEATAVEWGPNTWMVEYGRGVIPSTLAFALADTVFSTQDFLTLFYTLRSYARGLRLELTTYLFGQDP
Chain of CYP3A4 (P08684 whole entry): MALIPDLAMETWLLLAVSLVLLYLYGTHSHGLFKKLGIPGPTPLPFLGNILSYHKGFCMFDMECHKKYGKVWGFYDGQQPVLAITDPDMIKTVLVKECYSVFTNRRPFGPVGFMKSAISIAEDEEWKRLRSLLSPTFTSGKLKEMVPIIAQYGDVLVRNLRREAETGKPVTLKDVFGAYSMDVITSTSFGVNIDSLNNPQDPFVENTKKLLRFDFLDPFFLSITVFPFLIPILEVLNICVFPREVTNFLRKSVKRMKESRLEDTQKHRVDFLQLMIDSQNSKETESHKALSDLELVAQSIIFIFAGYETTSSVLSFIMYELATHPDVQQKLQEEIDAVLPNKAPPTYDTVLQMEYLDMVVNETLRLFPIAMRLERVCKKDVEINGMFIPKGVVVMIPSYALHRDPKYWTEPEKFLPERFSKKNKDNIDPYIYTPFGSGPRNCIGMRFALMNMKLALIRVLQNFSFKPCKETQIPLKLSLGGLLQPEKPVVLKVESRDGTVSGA
Chain of 5-hydroxytryptamine receptor 2A (Homo sapiens) (P28223 whole entry): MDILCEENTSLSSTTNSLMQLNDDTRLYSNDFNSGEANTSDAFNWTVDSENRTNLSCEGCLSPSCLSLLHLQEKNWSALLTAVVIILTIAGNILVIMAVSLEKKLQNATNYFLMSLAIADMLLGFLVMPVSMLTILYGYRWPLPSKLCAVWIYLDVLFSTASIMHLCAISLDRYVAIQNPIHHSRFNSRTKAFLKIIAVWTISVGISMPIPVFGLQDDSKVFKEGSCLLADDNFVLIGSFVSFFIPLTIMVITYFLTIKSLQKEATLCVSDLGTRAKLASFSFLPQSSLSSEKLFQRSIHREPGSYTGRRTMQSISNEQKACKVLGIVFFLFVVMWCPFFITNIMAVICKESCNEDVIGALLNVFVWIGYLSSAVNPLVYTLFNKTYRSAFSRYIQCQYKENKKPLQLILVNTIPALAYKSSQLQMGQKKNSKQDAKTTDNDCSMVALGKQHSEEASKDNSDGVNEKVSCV
Chain of CYP2D6 (P10635 whole entry): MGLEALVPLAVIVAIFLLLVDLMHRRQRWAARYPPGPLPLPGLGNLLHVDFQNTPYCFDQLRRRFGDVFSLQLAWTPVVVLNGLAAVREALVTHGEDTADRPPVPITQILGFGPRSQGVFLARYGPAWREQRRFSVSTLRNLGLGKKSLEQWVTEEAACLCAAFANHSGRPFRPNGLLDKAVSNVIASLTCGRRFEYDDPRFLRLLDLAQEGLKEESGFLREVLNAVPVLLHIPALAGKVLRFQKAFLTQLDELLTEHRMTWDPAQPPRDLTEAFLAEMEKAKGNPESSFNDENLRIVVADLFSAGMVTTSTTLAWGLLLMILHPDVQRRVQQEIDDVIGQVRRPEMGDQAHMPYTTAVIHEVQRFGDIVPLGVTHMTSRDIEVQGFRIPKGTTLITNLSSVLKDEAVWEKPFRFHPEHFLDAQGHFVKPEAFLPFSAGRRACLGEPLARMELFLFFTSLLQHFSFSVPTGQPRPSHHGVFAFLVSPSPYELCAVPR
Chain of CYP2C19 (P33261 whole entry): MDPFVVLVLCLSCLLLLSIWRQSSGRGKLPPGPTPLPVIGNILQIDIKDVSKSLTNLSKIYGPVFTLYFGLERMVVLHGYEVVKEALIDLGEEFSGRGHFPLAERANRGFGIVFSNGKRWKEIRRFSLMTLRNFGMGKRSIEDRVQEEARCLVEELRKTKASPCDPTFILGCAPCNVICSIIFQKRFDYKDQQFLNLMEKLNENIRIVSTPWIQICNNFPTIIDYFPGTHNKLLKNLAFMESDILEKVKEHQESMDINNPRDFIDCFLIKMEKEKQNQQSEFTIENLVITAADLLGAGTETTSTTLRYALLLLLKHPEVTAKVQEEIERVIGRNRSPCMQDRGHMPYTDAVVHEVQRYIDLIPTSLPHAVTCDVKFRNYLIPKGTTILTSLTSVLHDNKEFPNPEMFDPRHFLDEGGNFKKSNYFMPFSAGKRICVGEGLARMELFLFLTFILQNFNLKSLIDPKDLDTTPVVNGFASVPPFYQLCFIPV

SMILES: Clc1cccc(CCCNCCc2ccnc(-n3ccnc3)n2)c1
- Ratio Ki [1]: 253
- Ki [2]: 910 nM
- Ratio Ki [3]: 3.9
- Ratio Ki [4]: 28

SMILES: Cl.Fc1cccc(CCCNCCc2ccnc(-n3ccnc3)n2)c1
- Ki [5]: 200 nM
- inhibition [6]: 87%
- inhibition at 20 min, 10 µM (CYP2C19): > 70%
- Ki [7]: 200 nM
- inhibition [8]: 88%
- Drug recovery [9]: 73%
- inhibition [10]: 83%
- inhibition [11]: 94%
- inhibition at 5 min, 10 µM (CYP3A4): > 70%
- inhibition at 10 min, 10 µM (CYP2D6): > 70%
- inhibition [12]: 95%
- inhibition (Homo sapiens): 88%

SMILES: c1ccc(-n2ccnc2)cc1
- IC50 [13]: 25000 nM

SMILES: Cc1nccn1-c1nccc(CCNCCCc2cccc(F)c2)n1
- Ki (Nitric oxide synthase 1 [14]): 11500 nM

SMILES: Fc1cccc(C2CC2CNCCc2ccnc(-n3ccnc3)n2)c1 (stereo not given)
- Ratio Ki [1]: 71
- Ratio Ki [3]: 6.4
- Ratio Ki [4]: 34

SMILES: Fc1cccc(CCCNCCc2ccnc(-n3cncn3)n2)c1
- Ki (Nitric oxide synthase 1 [14]): 27000 nM

SMILES: Fc1cccc(C[C@H]2C[C@@H]2NCCc2ccnc(-n3ccnc3)n2)c1
- Ki [2]: 3000 nM
- Ki (Nitric oxide synthase 1 [14]): 150 nM
- Ki (Nitric oxide synthase 1 [15]): 873 nM
- Ki (Nitric oxide synthase 3): 40000 nM

SMILES: Cc1cn(-c2nccc(CCNCCCc3cccc(F)c3)n2)cn1
- Ki (Nitric oxide synthase 1 [14]): 81000 nM

SMILES: c1c[nH]cn1 [IMIDAZOLE]
- IC50 [13]: 200000 nM

SMILES: Fc1cccc(CCCNCc2ccnc(-n3ccnc3)n2)c1
- Ratio Ki [1]: 33
- Ratio Ki [4]: 4

SMILES: Cc1cncn1-c1nccc(CCNCCCc2cccc(F)c2)n1
- Ki [2]: 24000 nM
- Ki (Nitric oxide synthase 1 [14]): 60 nM
- Ki (Nitric oxide synthase 1 [15]): 303 nM
- Ki (Nitric oxide synthase 3): 15400 nM

SMILES: Fc1cccc(C[C@@H]2C[C@H]2NCCc2ccnc(-n3ccnc3)n2)c1
- Ki [2]: 2140 nM
- Ki (Nitric oxide synthase 1 [14]): 18 nM
- Ki (Nitric oxide synthase 1 [15]): 137 nM
- Ki (Nitric oxide synthase 3): 10300 nM

SMILES: Fc1cccc(CCNCCNc2ccnc(-n3ccnc3)n2)c1
- Ratio Ki [1]: 109
- Ratio Ki [4]: 17
